Screens (PubChem)
C8 TRAIL sens – sensitizes caspase-8 expressing cells to TRAIL. NB7+C8 cells + TRAIL, ATPlite viability luminescence. inhibition (viability loss, TRAIL sensitization), % at 10 µM. hit rate 1% among 360,000. AID 624354;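 active means compounds causing at least 50% loss of cell viability in the single-dose screen, relative to plate controls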
Platelet DG rel – modulates dense granule release in human platelets; human platelet-rich plasma, SFLLRN dense granule ATP release, luminescence; inhibition, %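 (compounds screened at 7.5 µM in platelet-rich plasma)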; hit rate 0.22% among 300,000; AID 1663;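 active means mean replicate score, as percent of positive control, at or above 50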
PPC-1+TRAIL kill – compounds killing PPC-1 cancer cells with TRAIL present (potentiator screen, no TRAIL-free arm); PPC-1 cells + TRAIL, ATPLite viability luminescence; AID 1443; cell killing (% activity), % at 4 µM or 5 µM; hit rate 0.41% among 220,000;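 active means cell killing above 50% in the first pass at 4 µM, then a duplicate retest at 5 µM averaging 50% or more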;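 further: plate controls were cells with TRAIL plus DMSO for no effect and medium-only wells lacking cells for full effect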
FLuc act counter – affects firefly luciferase, flagging false hits in luciferase stimulation screens | P08659 | ATPlite luciferase biochemical, luminescence, 10 min; 0 = ATP-free wells, 1 = DMSO control | activation factor at 10 µM | 200,000 tested, under 10 active | AID 1027;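 active means luciferase activation factor, scaled between plate controls, of at least 2 with compound at 10 µM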
Target sequence (P08659 whole entry, looked up): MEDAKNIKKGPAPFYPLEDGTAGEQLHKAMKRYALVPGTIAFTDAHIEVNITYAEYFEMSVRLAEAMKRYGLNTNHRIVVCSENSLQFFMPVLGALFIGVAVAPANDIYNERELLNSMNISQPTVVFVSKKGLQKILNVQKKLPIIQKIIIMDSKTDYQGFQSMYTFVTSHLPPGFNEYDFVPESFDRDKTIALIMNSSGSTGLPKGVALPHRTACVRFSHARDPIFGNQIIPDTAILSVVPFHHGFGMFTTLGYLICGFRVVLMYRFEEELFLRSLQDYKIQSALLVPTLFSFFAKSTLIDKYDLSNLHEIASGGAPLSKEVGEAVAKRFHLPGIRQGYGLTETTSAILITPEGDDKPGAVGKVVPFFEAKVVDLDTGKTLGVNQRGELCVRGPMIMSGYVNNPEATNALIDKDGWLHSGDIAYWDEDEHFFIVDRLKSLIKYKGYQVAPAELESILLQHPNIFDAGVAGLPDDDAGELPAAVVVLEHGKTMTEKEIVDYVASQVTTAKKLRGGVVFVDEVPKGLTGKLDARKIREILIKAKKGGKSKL
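assay system = Luciferase/luciferin detection reagent, cell-free biochemical luciferase assay | also added = ATP substrate | times = 10 min post-reagent at room temperature | measured by = luminescence from luciferase reaction | measure = luciferase activation, seen as luminescence increase over controls | benchmarks = low control with PBS replacing ATP, high control enzyme plus ATP without compound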
FLuc inhib CS – Photinus pyralis luciferase inhibition counter-screen. P08659. ATPLite firefly luciferase biochemical luminescence, 10 min. inhibition, % at 10 µM. hit rate 1.5% among 200,000;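 active means inhibition above about 50% when tested at 10 µM, limit read from the data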
PPC-1 tox – kills PPC-1 cells | shares compounds with PPC-1+TRAIL kill | PPC-1 viability, ATPlite luminescence, overnight | hit rate 50% among 1,200 | cytotoxicity, % at 5 µM;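 active means reconfirmed compounds whose average cytotoxicity reaches 50% or more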;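 further: 0% = DMSO-treated cells and 100% = wells holding medium but no cells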
Numbers without * were called inactive; . = no result shown. Hits are enriched below; roughly 1.6% of the tested compounds scored in any of these assays.

SMILES | C8 TRAIL sens | Platelet DG rel | PPC-1+TRAIL kill | FLuc act counter | FLuc inhib CS | PPC-1 tox
C[C@@H]1CN([C@H](C)CO)C(=O)CCCn2nncc2CO[C@@H]1CN(C)C(=O)Oc1ccc2ccccc2c1 | -4 | . | . | . | . | .
Cn1ccnc1P(=S)(c1nccn1C)N1CCOCC1 | 0 | -13 | 8 | 1.1 | -9 | -9
O=S(=O)(c1cccc2ccccc12)N1Cc2ccccc2-n2nncc2C1 | 18 | . | . | . | . | .
COC12C(COC(N)=O)C3=C(C(=O)C(C)=C(N)C3=O)N1CC1C2N1C (configuration not stated) | -1 | -4 | 1 | . | . | .
CCC1(OC(=O)CN)C(=O)OCc2c1cc1n(c2=O)Cc2cc3ccccc3nc2-1 (configuration not stated) | 31 | 9 | 30 | . | . | 28
CCN1/C(=C\C=C\C2=[N+](CC)c3ccccc3C2(C)C)C(C)(C)c2ccccc21 | 77* | 16 | 55* | 0.7 | 30 | 60*
Cc1ccc(S(=O)(=O)N2Cc3cc(-c4ccccc4)ccc3-n3nncc3C2)cc1 | -1 | . | . | . | . | .
C=C(C=O)CC1CC(O)[C@]2(C)OC3CC4OC5C[C@]6(C)O[C@]7(C)CCC8OC9C[C@]%10(C)OC%11C(C)=CC(=O)OC%11CC%10OC9C[C@@H](C)C8OC7CC6O[C@]5(C)CC5OC5C4OC3CC2O1 (some centres not stated) | 96* | 9 | 80* | 1 | -4 | 78*
COC1CC(OC2CCC3(C)C(CCC4C3CCC3(C)C(C5=CC(=O)OC5)C(OC(C)=O)CC43O)C2)OC(C)C1OC1OC(COC2OC(CO)C(O)C(O)C2O)C(O)C(O)C1O (configuration not stated) | . | 15 | 48 | . | . | 56*
COC(=O)C(C)Oc1cc(C)cc2oc(=O)c3c(c12)CCCC3 (configuration not stated) | 34 | 1 | 0 | 1 | 1 | 15
C=C(CO)CC1CC(O)[C@]2(C)OC3CC4OC5C[C@]6(C)O[C@]7(C)CCC8OC9C[C@]%10(C)OC%11C(C)=CC(=O)OC%11CC%10OC9C[C@@H](C)C8OC7CC6O[C@]5(C)C/C=C\C4OC3CC2O1 (some centres not stated) | 8 | -1 | 7 | 1 | -1 | .
NC(=S)c1cn(C2OC(CO)C(O)C2O)c2ncnc(N)c12 (configuration not stated) | 67* | 5 | 55* | . | . | 55*
C[C@@H]1O[C@@H](O[C@H]2C[C@@H](O)[C@]3(CO)[C@H]4[C@H](O)C[C@]5(C)[C@@H](C6COC(=O)C6)CC[C@]5(O)[C@@H]4CC[C@]3(O)C2)[C@H](O)[C@H](O)[C@H]1O (some centres not stated) | 39 | 2 | 61* | 1 | -2 | 63*
c1cc2c(cc1-c1ccc3c(c1)OCO3)CNCc1cnnn1-2 | -19 | . | . | . | . | .
O=c1[nH]c2ccccc2n1C1CCN(Cc2ccc(-c3nc4ccc(F)cc4nc3-c3ccccc3)cc2)CC1 | 24 | . | . | . | . | .
COc1ccccc1N1CCN(Cc2ccccc2F)CC1 | -10 | -5 | 18 | 1 | 1 | 8
CC(=O)OC[C@]12CCC(C)=C[C@H]1O[C@@H]1[C@H](O)[C@@H](OC(C)=O)[C@@]2(C)[C@]12CO2 | 89* | . | 65* | . | . | 63*
CCC(c1nnnn1-c1ccc(OC)cc1)N1CCC(n2c(=O)[nH]c3ccccc32)CC1 (configuration not stated) | 5 | . | . | . | . | .
C=C1C(=O)O[C@@H]2C[C@@H](C)[C@@H]3C=CC(=O)[C@@]3(C)[C@@H](O)[C@H]12 | 77* | -1 | 60* | . | . | 57*
COC(=O)[C@@]1(Sc2ccc(C)cc2)CC(=O)N(P(=O)(OC)OC)[C@@H]1c1ccccc1 | -4 | . | . | . | . | .
CC[C@@]1(O)C(=O)OCc2c1cc1n(c2=O)Cc2cc3ccccc3nc2-1 | . | -1 | 49 | . | . | .
COc1ccc(-c2ccc3c(c2)CNCc2cnnn2-3)cc1 | 3 | . | . | . | . | .
